Data: ChEMBL document CHEMBL2010643 (Bioorg Med Chem Lett, 2012)

Key:
[1] = molecular target: RAC-alpha serine/threonine-protein kinase (Homo sapiens) (UniProt P31749); assay: Inhibition of PKBalpha assessed as residual activity at 10 uM relative to control
[2] = molecular target: Leucine-rich repeat serine/threonine-protein kinase 2 (Homo sapiens, UniProt Q5S007); assay: Inhibition of wild-type LRRK2 phosphorylation at Ser910 expressed in HEK293 cells after 90 mins by immunoblot analysis; format: cell-based
How it was run: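 HEK293 cells stably expressing wild-type GFP-LRRK2 exposed to DMSO or increasing inhibitor concentrations for 90 min. Lysates immunoblotted for LRRK2 phosphorylated at Ser910 and Ser935 and for total LRRK2.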

[3] = molecular target: Angiopoietin-1 receptor (Homo sapiens) (UniProt Q02763); assay: Inhibition of TIE2 assessed as residual activity at 1 uM relative to control
[4] = molecular target: Serine/threonine-protein kinase N2 (Homo sapiens) (UniProt Q16513); assay: Inhibition of PRK2 assessed as residual activity at 1 uM relative to control
[5] = molecular target: Tyrosine-protein kinase ZAP-70 (Homo sapiens) (UniProt P43403); assay: Inhibition of ZAP70 assessed as residual activity at 10 uM relative to control
How it was run: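 Radioactivity-based enzymatic kinase assays run across a 124-kinase profiling panel (Dundee), reporting the remaining kinase activity relative to a control.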

[6] = molecular target: Dual specificity mitogen-activated protein kinase kinase 6 (Homo sapiens) (UniProt P52564); assay: Inhibition of MKK6 assessed as residual activity at 10 uM relative to control
[7] = molecular target: Ribosomal protein S6 kinase beta-1 (Homo sapiens) (UniProt P23443); assay: Inhibition of S6K1 assessed as residual activity at 10 uM relative to control
[8] = molecular target: Eukaryotic elongation factor 2 kinase (Homo sapiens) (UniProt O00418); assay: Inhibition of EF2K assessed as residual activity at 10 uM relative to control
[9] = molecular target: Serine/threonine-protein kinase 16 (Homo sapiens) (UniProt O75716); assay: Inhibition of MPSK1 assessed as residual activity at 10 uM relative to control
[10] = molecular target: Tyrosine-protein kinase BTK (Homo sapiens) (UniProt Q06187); assay: Inhibition of BTK assessed as residual activity at 10 uM relative to control
[11] = molecular target: Serine/threonine-protein kinase pim-2 (Homo sapiens) (UniProt Q9P1W9); assay: Inhibition of PIM2 assessed as residual activity at 1 uM relative to control
[12] = Inhibition of CK1 assessed as residual activity at 1 uM relative to control
[13] = molecular target: Dual specificity mitogen-activated protein kinase kinase 6 (Homo sapiens) (UniProt P52564); assay: Inhibition of MKK6 assessed as residual activity at 1 uM relative to control
[14] = molecular target: Eukaryotic translation initiation factor 2-alpha kinase 3 (Homo sapiens) (UniProt Q9NZJ5); assay: Inhibition of EIF2AK3 assessed as residual activity at 10 uM relative to control

Chain of Dual specificity mitogen-activated protein kinase kinase 6 (Homo sapiens) (P52564 whole entry): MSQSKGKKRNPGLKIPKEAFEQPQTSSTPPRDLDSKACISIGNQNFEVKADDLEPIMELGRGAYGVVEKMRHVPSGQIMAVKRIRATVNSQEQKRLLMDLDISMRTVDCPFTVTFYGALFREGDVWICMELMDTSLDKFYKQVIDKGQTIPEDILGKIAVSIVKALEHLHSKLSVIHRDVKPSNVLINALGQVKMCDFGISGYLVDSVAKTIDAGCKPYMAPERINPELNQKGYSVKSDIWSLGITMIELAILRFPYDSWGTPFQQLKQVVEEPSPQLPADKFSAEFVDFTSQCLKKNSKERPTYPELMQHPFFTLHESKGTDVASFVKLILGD
Chain of Ribosomal protein S6 kinase beta-1 (Homo sapiens) (P23443 whole entry, looked up): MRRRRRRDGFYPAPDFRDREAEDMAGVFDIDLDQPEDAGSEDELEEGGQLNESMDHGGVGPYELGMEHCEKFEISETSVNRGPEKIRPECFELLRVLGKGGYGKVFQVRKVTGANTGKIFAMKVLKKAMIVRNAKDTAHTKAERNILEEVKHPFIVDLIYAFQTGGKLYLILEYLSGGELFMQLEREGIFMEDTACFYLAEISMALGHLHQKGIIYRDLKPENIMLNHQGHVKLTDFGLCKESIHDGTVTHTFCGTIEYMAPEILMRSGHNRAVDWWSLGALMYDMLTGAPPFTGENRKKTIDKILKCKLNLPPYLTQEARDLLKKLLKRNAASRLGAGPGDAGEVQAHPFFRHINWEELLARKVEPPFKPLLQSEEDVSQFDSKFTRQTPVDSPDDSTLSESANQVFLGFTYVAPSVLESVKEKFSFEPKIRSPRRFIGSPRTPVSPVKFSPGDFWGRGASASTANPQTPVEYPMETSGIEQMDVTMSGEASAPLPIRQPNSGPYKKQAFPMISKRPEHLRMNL
Chain of Leucine-rich repeat serine/threonine-protein kinase 2 (Q5S007 whole entry): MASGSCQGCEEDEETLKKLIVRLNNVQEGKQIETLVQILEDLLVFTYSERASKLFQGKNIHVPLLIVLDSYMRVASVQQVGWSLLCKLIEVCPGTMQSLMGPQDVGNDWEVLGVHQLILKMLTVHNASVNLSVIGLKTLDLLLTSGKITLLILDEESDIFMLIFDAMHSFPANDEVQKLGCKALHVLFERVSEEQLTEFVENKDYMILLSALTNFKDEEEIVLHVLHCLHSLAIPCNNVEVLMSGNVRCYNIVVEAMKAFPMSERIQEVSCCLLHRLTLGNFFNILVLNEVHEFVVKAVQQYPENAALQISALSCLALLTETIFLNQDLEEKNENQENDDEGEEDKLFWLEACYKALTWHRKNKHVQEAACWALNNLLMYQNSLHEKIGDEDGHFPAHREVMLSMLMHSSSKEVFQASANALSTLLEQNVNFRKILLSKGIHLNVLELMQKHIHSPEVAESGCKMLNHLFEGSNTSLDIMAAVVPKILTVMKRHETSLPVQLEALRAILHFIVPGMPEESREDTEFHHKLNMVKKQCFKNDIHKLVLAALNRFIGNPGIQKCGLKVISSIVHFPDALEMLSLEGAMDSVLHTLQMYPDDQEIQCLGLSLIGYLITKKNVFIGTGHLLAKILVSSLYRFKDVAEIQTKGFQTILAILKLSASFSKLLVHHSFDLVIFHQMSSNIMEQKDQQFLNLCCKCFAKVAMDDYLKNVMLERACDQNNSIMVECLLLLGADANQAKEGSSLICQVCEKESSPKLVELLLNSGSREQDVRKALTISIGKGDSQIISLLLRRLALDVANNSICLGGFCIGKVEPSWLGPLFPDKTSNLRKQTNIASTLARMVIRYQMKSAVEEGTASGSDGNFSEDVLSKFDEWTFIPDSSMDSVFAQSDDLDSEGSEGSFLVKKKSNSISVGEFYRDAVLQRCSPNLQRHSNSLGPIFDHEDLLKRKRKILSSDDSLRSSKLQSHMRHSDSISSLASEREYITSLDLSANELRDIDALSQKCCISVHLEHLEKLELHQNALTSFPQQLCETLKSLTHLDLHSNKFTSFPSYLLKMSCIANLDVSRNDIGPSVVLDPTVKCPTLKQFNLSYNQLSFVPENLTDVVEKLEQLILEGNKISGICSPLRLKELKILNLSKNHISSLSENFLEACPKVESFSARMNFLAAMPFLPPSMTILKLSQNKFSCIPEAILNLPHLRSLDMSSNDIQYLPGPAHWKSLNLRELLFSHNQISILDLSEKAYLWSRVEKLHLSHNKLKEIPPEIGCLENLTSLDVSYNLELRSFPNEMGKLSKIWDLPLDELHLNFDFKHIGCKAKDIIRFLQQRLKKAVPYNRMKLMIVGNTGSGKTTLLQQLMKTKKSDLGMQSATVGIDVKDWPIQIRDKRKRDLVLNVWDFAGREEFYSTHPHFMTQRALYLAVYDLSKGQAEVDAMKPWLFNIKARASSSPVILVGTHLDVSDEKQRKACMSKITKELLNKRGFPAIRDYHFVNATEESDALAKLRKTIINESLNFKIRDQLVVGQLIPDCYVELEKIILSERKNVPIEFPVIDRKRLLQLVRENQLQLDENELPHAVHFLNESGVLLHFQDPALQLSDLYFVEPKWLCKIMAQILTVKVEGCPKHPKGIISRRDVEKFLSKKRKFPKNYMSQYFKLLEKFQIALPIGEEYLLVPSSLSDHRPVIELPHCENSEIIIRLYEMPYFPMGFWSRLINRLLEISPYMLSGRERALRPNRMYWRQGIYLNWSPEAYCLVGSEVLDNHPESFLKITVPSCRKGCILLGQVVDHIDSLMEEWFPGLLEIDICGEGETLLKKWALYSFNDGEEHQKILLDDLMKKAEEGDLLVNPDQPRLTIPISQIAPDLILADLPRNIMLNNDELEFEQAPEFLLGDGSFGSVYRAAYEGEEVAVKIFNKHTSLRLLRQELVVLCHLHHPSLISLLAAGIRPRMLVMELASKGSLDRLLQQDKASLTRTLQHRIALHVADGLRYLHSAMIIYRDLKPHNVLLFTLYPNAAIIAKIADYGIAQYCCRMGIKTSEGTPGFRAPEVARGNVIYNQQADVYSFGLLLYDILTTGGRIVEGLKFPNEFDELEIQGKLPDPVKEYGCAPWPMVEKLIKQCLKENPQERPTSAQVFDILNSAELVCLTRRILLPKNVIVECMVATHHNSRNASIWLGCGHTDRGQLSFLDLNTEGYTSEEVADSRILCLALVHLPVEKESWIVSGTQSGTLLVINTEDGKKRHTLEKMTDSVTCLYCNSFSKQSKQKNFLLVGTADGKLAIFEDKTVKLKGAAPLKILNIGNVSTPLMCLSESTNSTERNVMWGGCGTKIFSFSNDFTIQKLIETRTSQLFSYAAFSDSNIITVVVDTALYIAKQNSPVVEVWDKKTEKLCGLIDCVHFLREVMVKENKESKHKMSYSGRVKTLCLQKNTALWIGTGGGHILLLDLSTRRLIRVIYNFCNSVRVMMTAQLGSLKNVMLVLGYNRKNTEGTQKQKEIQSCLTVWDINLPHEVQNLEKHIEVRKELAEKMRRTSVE
Chain of Serine/threonine-protein kinase N2 (Homo sapiens) (Q16513 whole entry, looked up): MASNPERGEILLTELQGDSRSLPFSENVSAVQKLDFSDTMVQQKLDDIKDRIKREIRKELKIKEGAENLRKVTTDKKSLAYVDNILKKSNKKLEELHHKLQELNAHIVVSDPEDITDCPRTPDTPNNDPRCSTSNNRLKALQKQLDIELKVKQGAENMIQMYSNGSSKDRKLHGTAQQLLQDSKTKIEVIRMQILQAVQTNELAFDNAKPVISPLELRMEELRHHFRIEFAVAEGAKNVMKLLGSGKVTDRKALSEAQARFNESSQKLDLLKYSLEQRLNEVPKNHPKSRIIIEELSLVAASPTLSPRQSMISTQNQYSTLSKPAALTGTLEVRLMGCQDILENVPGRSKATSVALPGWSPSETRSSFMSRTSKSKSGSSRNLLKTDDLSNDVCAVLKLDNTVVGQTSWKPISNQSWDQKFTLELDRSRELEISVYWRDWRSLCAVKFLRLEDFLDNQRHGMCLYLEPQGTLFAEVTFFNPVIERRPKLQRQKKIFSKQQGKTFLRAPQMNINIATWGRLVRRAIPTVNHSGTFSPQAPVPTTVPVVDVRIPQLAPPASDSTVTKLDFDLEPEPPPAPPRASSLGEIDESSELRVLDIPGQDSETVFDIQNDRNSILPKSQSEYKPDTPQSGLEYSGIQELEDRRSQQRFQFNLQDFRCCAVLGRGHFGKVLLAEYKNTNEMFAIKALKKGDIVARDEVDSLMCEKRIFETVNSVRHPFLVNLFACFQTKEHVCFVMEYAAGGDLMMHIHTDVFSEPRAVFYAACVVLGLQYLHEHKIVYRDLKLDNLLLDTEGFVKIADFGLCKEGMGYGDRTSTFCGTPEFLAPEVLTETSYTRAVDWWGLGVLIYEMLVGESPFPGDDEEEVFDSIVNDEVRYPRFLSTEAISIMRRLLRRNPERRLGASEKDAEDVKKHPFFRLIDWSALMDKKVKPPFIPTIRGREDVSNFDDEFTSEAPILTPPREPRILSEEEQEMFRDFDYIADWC
Chain of RAC-alpha serine/threonine-protein kinase (Homo sapiens) (P31749 whole entry): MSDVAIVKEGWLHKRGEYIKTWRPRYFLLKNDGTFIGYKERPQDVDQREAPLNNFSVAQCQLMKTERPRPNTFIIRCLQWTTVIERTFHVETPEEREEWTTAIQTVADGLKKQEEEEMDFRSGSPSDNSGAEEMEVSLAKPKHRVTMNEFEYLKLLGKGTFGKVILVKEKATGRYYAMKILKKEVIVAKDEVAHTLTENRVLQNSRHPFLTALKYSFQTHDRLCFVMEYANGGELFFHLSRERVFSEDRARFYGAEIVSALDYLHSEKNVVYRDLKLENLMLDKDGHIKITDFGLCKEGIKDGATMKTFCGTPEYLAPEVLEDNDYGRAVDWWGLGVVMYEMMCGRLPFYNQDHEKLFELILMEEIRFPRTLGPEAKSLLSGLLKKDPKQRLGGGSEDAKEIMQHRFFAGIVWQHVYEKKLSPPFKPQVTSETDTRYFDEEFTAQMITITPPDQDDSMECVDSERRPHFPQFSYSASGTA

Activity [1]: 109%
inhibition [2]: Dose-dependent effect
Activity [3]: 18%
Activity [4]: 51%
Activity [5]: 129%
Activity [6]: 75%
Activity [7]: 68%
Activity [8]: 94%
Activity [9]: 96%
Activity [10]: 38%
Activity [11]: 91%
Activity [12]: 102%
Activity [13]: 90%
Activity [14]: 95%
Compound: COc1cc(N2CCC(N3CCN(C)CC3)CC2)ccc1Nc1ncc(Cl)c(Nc2ccccc2S(=O)(=O)C(C)C)n1 [TAE-684]
